Here are results for 19 molecules from PubChem BioAssay.

A short description of test [1]: S. cerevisiae growth inhibition in permissive medium (OD615), pilot counter-assay for S. cerevisiae lifespan shortening project, permissive growth control (AID 705). Conditions: OD615, 24 h, at 10 µM, active compounds read high. In a few lines:
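System: S. cerevisiae with engineered DeaD lifespan system / Measured by: absorbance (optical density) at 615 nm / Read-out: reduction in yeast growth (OD615) / Times: 4 h cell pre-growth, 24 h exposure at 30 °C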

A short description of test [2]: S. cerevisiae growth inhibition in restrictive medium, OD615, pilot screen, restrictive growth control, yeast lifespan reduction project (AID 706;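 active = growth inhibition above a set limit, 3 SD over mean compound inhibition, in both replicates, cut at about 43% in these data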;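 note: modified DeaD lifespan yeast strain shifted to restrictive glucose medium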). The following applies: OD615, 48 h, at 10 µM, active compounds read high. In a few lines: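 System: Engineered S. cerevisiae DeaD strain | Buffer or medium: Glucose-based CSMM-D restrictive medium | Schedule: 4 h pre-incubation, 48 h exposure at 30 °C | Technique: Optical density at 615 nm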

Test [3] can be described thus: doxorubicin toxicity protection in MRP-1 cells – H69AR cells, CellTiter-Glo, duplicate, MRP-1 activator project, pilot screen (AID 807;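 active = viability increase at or above a cutoff of the median across tested compounds plus 3 SD, cut at about 8.5% in these data, passing the limit was not always enough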;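 note: compound pretreatment 18-22 h then 72 h combined with doxorubicin; 0% = doxorubicin alone and 100% = vehicle without doxorubicin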). Conditions: H69AR viability with doxorubicin, CellTiter-Glo luminescence; at 10 µM; active compounds read high. For orientation: ATP-based viability assays read luminescence as a measure of living cells.
Test [4] can be described thus: viability of HCT116 without oncogenic beta-catenin – human colon tumor cells, pilot screen (AID 823;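 active = cell viability at or below a set limit in both duplicate runs, the limit being the all-compound median minus 4 SD, cut at about 23% in these data, passing the limit was not always enough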;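 note: 0% = wells killed by 20 µM Hyamine and 100% = untreated DMSO cell wells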). Conditions: HCT116 beta-catenin knockout viability, CellTiter-Glo, 60 h; at 10 µM; active compounds read low.
Test [5] is described as follows: viability of PTEN-null HCT116 cells – cell-based, HCT116 clonal line, CellTiter-Glo, pilot screen (AID 824;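 active = viability at or below 27.92% in each of two runs, the all-compound median minus 4 SD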;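 note: 0% = 20 µM Hyamine control and 100% = vehicle cell control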). The following applies: HCT116 PTEN-deleted viability, 60 h, at 10 µM, active compounds read low.
A short description of test [6]: RAM pathway blockade in budding yeast – dse1pr::URA3 reporter, 5-FOA selection, pilot screen (AID 869;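 active = inhibition over a set limit, the all-compound mean plus 3 SD, in both replicate runs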;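 note: 0% = DMSO wells with no growth and 100% = 10 µM 1-NA-PP1 with full growth; RAM network block rescues cells from 5-FOA so hits raise OD615 growth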). The following applies: S. cerevisiae dse1pr::URA3 5-FOA growth, OD615, 2 d; at 10 µM; active compounds read high; strain carries analog-sensitive mutant Cbk1 kinase.
A short description of test [7]: RAM signaling pathway blockade in yeast – S. cerevisiae, Pdr1DBD-CYC8 efflux-inhibited sensitized strain, primary screen (AID 1298;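 active = RAM network inhibition above 8.4% in each of two replicates, 3 SD over the compound average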;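 note: 0% = DMSO untreated cells without growth and 100% = 10 µM 1-NA-PP1 full growth; higher means more yeast growth rescued from 5-FOA killing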). Conditions: S. cerevisiae cbk1-as DSE1-URA3 strain, 5-FOA growth OD615, 2 d; at 50 µM; active compounds read high.

Values without a mark were called inactive. Results filed as inconclusive are left out. Calls of active or inactive are those of the source.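 Rule for the calls, unless noted: active = growth inhibition above 25% in both replicates, a cutoff set 3 SD above the mean; inconclusive = above 25% in only one replicate; inactive = the rest.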

As for `COc1ccc(OC)c2c1sc(=NC(=O)CN1C(=O)CCC1=O)n2C`, the growth inhibition was -3.75% in test [1] and 5.91% in test [2]. For the same molecule, the viability increase in test [3] was -1.92%. Besides, the values for the viability in test [4] and in test [5] were 92.7% and 87.4%, respectively. For the same molecule, in test [6], the inhibition (usually the share of the control response that was lost under treatment) is 1.16%. Also, the RAM network inhibition in test [7] was 2.41%.
With `CC1CC=C2C(C#N)=C(N)C(C#N)(C#N)C(c3cccs3)C2C1` (stereo not drawn), the results for the growth inhibition in test [1] and in test [2] were -11% and -6.39%, respectively. For the same molecule, in test [3], the viability increase was -4.25%. The figures for the viability in test [4] and in test [5] were 85.5% and 85.7%, respectively. Also, the inhibition in test [6] is 2.66%. In addition, the RAM network inhibition in test [7] is 3.84%.
Regarding `CCOC(=O)c1c(C)c(-c2ccccc2)n(CC(=O)N2CCN(C)CC2)c1C`, the growth inhibition was -19% in test [1] and -24.2% in test [2]. The viability increase in test [3] was -2.94%. Moreover, the viability in test [4] and in test [5] was 102% each time. Moreover, in test [6], the inhibition is 2.83%. In test [7], the RAM network inhibition was 2.67%.
Regarding `Cc1cc2cc(CCNC(=O)CC(C)(C)C)c(=O)[nH]c2cc1C`, the growth inhibition is -11.3% in test [1] and -21% in test [2]. Also, the viability increase in test [3] is -0.18%. Further, the viability – broadly, a read-out of living cells in per cent, often relative to untreated cells – is 101% in test [4] and 98.7% in test [5]. For the same molecule, the inhibition in test [6] is 2.57%. The RAM network inhibition in test [7] was 5.74%.
As to `CC(=O)c1ccc(NC(=O)CSc2nc3nc(C)cc(C)n3n2)cc1`, the growth inhibition in test [1] is -20.6%; in test [2] it was -8.37%. In addition, the viability increase in test [3] is -1.88%. Moreover, the viability in test [4] was 101%; in test [5] it was 93.9%. Besides, the inhibition in test [6] was 2.34%. In addition, in test [7], the RAM network inhibition was 2.78%.
On to `CCSC1=C(C#N)C(c2ccc(C)s2)CC(=O)N1` (stereo not drawn), for which the results for the growth inhibition in test [1] and in test [2] were -16.1% and -6.45%, respectively. Further, the viability increase in test [3] was -0.29%. Moreover, the viability in test [4] is 95.8%; in test [5] it was 94.1%. In addition, in test [6], the inhibition was 0.425%. In test [7], the RAM network inhibition is 0.57%.
With `COc1ccccc1CNC(=O)Cn1cc2c(n1)CCCC2`, the growth inhibition is -6.06% in test [1] and -7.73% in test [2]. Further, in test [3], the viability increase is 13.7% (active). Also, the viability in test [4] was 107%; in test [5] it was 101%. Further, the inhibition in test [6] is 0.685%. Further, the RAM network inhibition in test [7] was 3.05%.
For `O=C(NCC1CCCO1)c1nnc(Cc2ccc(F)cc2)o1` (stereo not drawn), the growth inhibition was -12.6% in test [1] and 10.5% in test [2]. In addition, the viability increase in test [3] is -0.18%. In addition, the viability is 98.4% in test [4] and 99.4% in test [5]. Moreover, the inhibition in test [6] is 0.085%. Further, in test [7], the RAM network inhibition is 1.47%.
Regarding `CCOC(=O)CC1=C(C#N)C(c2cccnc2)C(C(=O)OCC)=C(N)O1` (stereo not drawn), the growth inhibition in test [1] is -0.965%; in test [2] it was -12.4%. The viability increase in test [3] was -3.12%. In addition, the viability in test [4] was 104%; in test [5] it was 99.6%. The inhibition in test [6] is 1.98%. Also, the RAM network inhibition in test [7] was 8.18%.
`Cc1nnc(NC(=O)CSc2nnc(CNC(=O)c3ccccc3)n2-c2ccccc2)s1`: the figures for the growth inhibition in test [1] and in test [2] were -5% and -0.57%, respectively. Further, the viability increase in test [3] was 0%. The viability was 96.1% in test [4] and 96.5% in test [5]. In addition, in test [6], the inhibition is 3%. Further, the RAM network inhibition in test [7] is 3.59%.
As for `CN(C)S(=O)(=O)c1ccc(C(=O)Nc2ccc(Cl)cc2)cc1`, the growth inhibition in test [1] was -3.1%; in test [2], -5.55%. Besides, in test [3], the viability increase is -1.63%. Also, the viability was 77.5% in test [4] and 88.8% in test [5]. Besides, the inhibition in test [6] was 2.33%. The RAM network inhibition in test [7] was 3.74%.
For `COc1ccc(C)cc1S(=O)(=O)NC1CCCCC1`, the figures for the growth inhibition in test [1] and in test [2] were -9.02% and -4.09%, respectively. Besides, the viability increase in test [3] was -0.23%. Moreover, the viability in test [4] and in test [5] was 101% each time. For the same molecule, in test [6], the inhibition was 0.525%. The RAM network inhibition in test [7] was 6.79%.
In the case of `C=CCn1c(SCCCC)nc(O)cc1=O`, the growth inhibition in test [1] is 1.55%; in test [2], 8.79%. Moreover, the viability increase in test [3] is -0.11%. Further, the viability in test [4] was 105%; in test [5], 102%. The inhibition in test [6] is 0.02%. Also, the RAM network inhibition in test [7] was -0.21%.
Turning to `Brc1ccccc1OCCCN1CCOCC1`, the growth inhibition in test [1] is -11.7%; in test [2] it was -9.51%. Further, the viability increase in test [3] was 1.1%. The viability in test [4] was 97.8%; in test [5] it was 98.2%. Besides, the inhibition in test [6] is 1.48%. For the same molecule, the RAM network inhibition in test [7] was 4.22%.
Regarding `CCS(=O)(=O)N1CCN(c2cccc(C)c2C)CC1`, the growth inhibition in test [1] is -12.4%; in test [2], -5.41%. In addition, the viability increase in test [3] was -1.48%. The viability in test [4] is 97.5%; in test [5], 89.3%. Besides, in test [6], the inhibition was 2.35%. Also, the RAM network inhibition in test [7] was 4.29%.
With `O=C(Cn1nnc(-c2ccccc2F)n1)Nc1cccc2ncccc12`, the results for the growth inhibition in test [1] and in test [2] were 1.42% and -14.2%, respectively. For the same molecule, the viability increase in test [3] was -2.32%. For the same molecule, the viability in test [4] was 103%; in test [5], 98%. The inhibition in test [6] was 1.36%. For the same molecule, the RAM network inhibition in test [7] is 2.23%.
For the molecule `Brc1ccc(-c2noc(COc3ccc4c(c3)CCC4)n2)o1`, the growth inhibition in test [1] was -10.2%; in test [2] it was -11.6%. In test [3], the viability increase was 2.86%. Also, the viability in test [4] is 95.8%; in test [5] it was 105%. Further, the inhibition in test [6] is 1.22%. The RAM network inhibition in test [7] was 4.46%.
As for `O=C(C1CCN(S(=O)(=O)c2cccc3cccnc23)CC1)N1CCn2c1nc1ccccc12`, the growth inhibition is -1.95% in test [1] and -3.35% in test [2]. For the same molecule, the viability increase in test [3] was -1.86%. The viability is 87.7% in test [4] and 83.2% in test [5]. Besides, the inhibition in test [6] was 2.52%. Besides, in test [7], the RAM network inhibition was -1.55%.
`CC1CCCN(c2nc3c(c(=O)[nH]c(=O)n3C)n2CCSc2nc3ccccc3o2)C1` (stereo not drawn): the figures for the growth inhibition in test [1] and in test [2] were -1.52% and -1.66%, respectively. Besides, the viability increase in test [3] was -3.56%. The viability in test [4] is 98%; in test [5] it was 98.5%. Further, the inhibition in test [6] was 0.55%. The RAM network inhibition in test [7] was 7.08%.
